An excerpt weighted towards active compounds, which were near 0.94% of everything screened.
NPR1 activator – GC-A stimulated cGMP production enhancers – HEK293 GC-A cells, cGMP TR-FRET, EC30 ANP, primary screen | 370,000 tested, 0.14% active | 0% at EC30 ANP, 100% saturating ANP | activation, % at 10 µM; in the data active = activation above about 40%
Target sequence (P16066 whole entry, looked up): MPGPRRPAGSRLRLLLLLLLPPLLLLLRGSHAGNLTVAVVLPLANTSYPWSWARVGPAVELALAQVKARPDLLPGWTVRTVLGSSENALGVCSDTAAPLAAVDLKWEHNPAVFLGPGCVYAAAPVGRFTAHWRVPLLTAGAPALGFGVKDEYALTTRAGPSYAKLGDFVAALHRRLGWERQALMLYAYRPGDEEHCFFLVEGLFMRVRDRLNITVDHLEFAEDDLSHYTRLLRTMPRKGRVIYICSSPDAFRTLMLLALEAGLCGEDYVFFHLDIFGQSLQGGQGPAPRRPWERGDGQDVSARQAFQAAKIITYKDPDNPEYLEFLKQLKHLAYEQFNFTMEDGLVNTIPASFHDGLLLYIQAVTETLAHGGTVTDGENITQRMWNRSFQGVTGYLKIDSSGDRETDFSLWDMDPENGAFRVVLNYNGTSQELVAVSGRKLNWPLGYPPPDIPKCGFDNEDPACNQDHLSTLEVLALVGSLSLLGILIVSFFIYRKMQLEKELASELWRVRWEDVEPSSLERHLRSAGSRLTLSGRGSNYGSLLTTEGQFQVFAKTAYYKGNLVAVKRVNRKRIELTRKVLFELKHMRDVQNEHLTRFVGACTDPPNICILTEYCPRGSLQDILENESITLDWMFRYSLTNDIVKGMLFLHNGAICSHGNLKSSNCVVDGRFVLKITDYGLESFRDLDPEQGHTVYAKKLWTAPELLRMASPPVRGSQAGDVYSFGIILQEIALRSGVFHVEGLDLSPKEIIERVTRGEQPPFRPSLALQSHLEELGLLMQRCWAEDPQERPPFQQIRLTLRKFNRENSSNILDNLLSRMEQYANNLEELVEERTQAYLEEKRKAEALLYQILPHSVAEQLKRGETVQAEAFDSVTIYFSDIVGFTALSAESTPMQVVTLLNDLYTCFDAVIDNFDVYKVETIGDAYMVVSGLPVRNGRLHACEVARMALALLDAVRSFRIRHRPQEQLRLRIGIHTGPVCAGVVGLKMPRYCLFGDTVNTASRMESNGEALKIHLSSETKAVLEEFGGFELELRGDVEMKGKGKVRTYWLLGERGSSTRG
GC-B act – human GC-B receptor activators, primary screen, HEK293 GC-B cells, cGMP TR-FRET, EC30 CNP; 370,000 tested, 0.11% active; AID 1920062, 2024; Atrial natriuretic peptide receptor 2 (Homo sapiens), P20594; 0% at EC30 CNP, 100% saturating CNP; activation, % at 10 µM;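 active = activation at 10 µM reaching about 35% in either raw or pattern-adjusted values, limit read from the data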
GalR3 antag – GalR3 antagonists in HEK293 cells, primary screen, cell-based, fluorescence readout; HEK293 GalR3-CNG cAMP membrane potential fluorescence; galR3 body fused to GalR1 C-terminus; inhibition, % at 3 µM; 360,000 tested, 0.44% active;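 active = inhibition above the screen-wide average plus 3 SD, cut at about 13% in these data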;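 also: forskolin and galanin both at EC90 stimulate the cells; cAMP rise reported by CNG channel membrane potential dye signal; 0% = forskolin plus galanin with DMSO and 100% = forskolin alone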
Arrestin-AP2 inh – inhibitors of beta-arrestin/AP2 binding, primary screen, biochemical, GPCR trafficking, flow cytometry | FITC-arrestin peptide / GST-AP2 beads; AP2 beta2 appendage carries R879A mutation | inhibition, % at 10 µM | 340,000 tested, 0.31% active;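 active = inhibition above a set limit, near 3 SD of compounds lacking own fluorescence, cut at about 54% in these data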;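 also: plate controls were DMSO wells for no effect and 5 µM unlabelled arrestin peptide for full effect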
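System: GST-tagged AP2 beta2-adaptin appendage (R879A) on 4 µm glutathione beads / Reagent: FITC-arrestin peptide, 50 nM / Detection: HyperCyt-sampled flow cytometry, FL1 channel, ex 488/em 535 nm / Timing: 12 min plus 1 h, RT / Buffer or medium: PBS plus Tween 20 (0.05%) and BSA (0.1%)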
Arr-AP2 CP1 – inhibitors of arrestin peptide binding to AP2, confirmation, biochemical, cherry pick 1, flow cytometry beads | GST-AP2 beads, FITC arrestin peptide binding; GST-fused beta2-adaptin appendage, R879A mutant | shares compounds with Arrestin-AP2 inh | 1,300 tested, 2% active | AID 504908, 2011 | inhibition, % at 10 µM;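 active = inhibition above a set limit, roughly 3 SD of non-fluorescent compound noise, cut at about 38% in these data; inactive = inhibition at or below that limit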;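 also: loss of bead fluorescence from 50 nM FITC arrestin peptide bound to appendage; 0% = negative control wells and 100% = excess unlabelled arrestin peptide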
GST-FITC bead – GST-fluorescein capture on glutathione beads, confirmation, artefact control for arrestin-AP2 inhibitor project, biochemical, cherry pick 1, flow cytometry; shares compounds with Arrestin-AP2 inh; GST-fluorescein binding to GSH beads, fluorescence, counter-screen; inhibition, % at 10 µM; 1,300 tested, 2% active;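 active = inhibition above 50%, about 3 SD of the inhibition seen with non-fluorescent compounds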;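 also: fluorescein maleimide labelled GST captured on 4 micron glutathione beads; higher means more loss of bead fluorescence from quenching or blocked binding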
The depositor's hits bear a star.

COc1ccc(NC(=O)c2cc(-c3cc(Cl)ccc3C)n[nH]2)cc1OC was read as NPR1 activator -1, GC-B act 2 and GalR3 antag 4.
Screening CN(Cc1ccc(F)cc1)C(=O)c1cccc2c1C(=O)N(Cc1cccnc1)C2 returned NPR1 activator 3 and GC-B act -1.
`O=C(C1CCN(c2ncnc3c2sc2cccc(F)c23)CC1)N1CCCCC1` gave NPR1 activator 1 and GC-B act -1.
Screening COc1ccc(-c2csc3ncnc(N4CCN(c5ccccc5O)CC4)c23)cc1 returned Arrestin-AP2 inh 56*, Arr-AP2 CP1 -12 and GST-FITC bead -3.
`COC(=O)c1cc(OC)c(OC)cc1NC(=S)N1CCCC1` gave NPR1 activator -1, GC-B act 0, GalR3 antag -2, Arrestin-AP2 inh 56*, Arr-AP2 CP1 2 and GST-FITC bead -5.
O=C(O)c1ccc(N=Nc2c(O)[nH]c3ccc(Br)cc23)cc1 was read as NPR1 activator -3, GC-B act -3, GalR3 antag -4 and Arrestin-AP2 inh 2.
`CC(/C=C\C=C\c1ccccc1)=N\NC(=O)c1cncc(Br)c1` gave NPR1 activator -12, GC-B act 1, GalR3 antag -3, Arrestin-AP2 inh 92*, Arr-AP2 CP1 5 and GST-FITC bead 8.
For O=C(c1cc2ccccc2o1)N1CCN(c2ccccn2)CC1 the results were NPR1 activator -7, GC-B act -1, GalR3 antag -5, Arrestin-AP2 inh 59*, Arr-AP2 CP1 0 and GST-FITC bead -3.
Screening COc1ccc(-c2nc(CCl)cs2)cc1OC returned NPR1 activator 1, GC-B act -3, GalR3 antag -3, Arrestin-AP2 inh 54*, Arr-AP2 CP1 -7 and GST-FITC bead -5.
`O=C(Oc1ccc2ccc(=O)oc2c1)N1CCOCC1` gave NPR1 activator 7, GC-B act 4, GalR3 antag 0, Arrestin-AP2 inh 55*, Arr-AP2 CP1 1 and GST-FITC bead -9.
For O=C(O)c1cnn2c(-c3ccccc3)ccnc12 the results were NPR1 activator 6, GC-B act -2, GalR3 antag -9 and Arrestin-AP2 inh -14.
CC(CC(=O)Nc1ccc2c(c1)c(=O)n(C)n2-c1ccc2ccccc2c1)C(F)(F)F (centres undefined) was read as NPR1 activator 21, GC-B act 30 and GalR3 antag -6.
Screening O=C(NCc1ccncc1)c1ccc(Oc2ccccc2)cc1 returned NPR1 activator 0, GC-B act 3, GalR3 antag -11 and Arrestin-AP2 inh 0.
Cc1ccc(-c2nn(-c3ccccc3)cc2C(=O)N2CCN(c3ccccn3)CC2)cc1 was read as NPR1 activator -8, GC-B act 2, GalR3 antag -8, Arrestin-AP2 inh 57*, Arr-AP2 CP1 13 and GST-FITC bead -5.
Screening Cc1cc(C)c2sc(N(CCCN(C)C)C(=O)c3ccc(S(=O)(=O)N(C)C4CCCCC4)cc3)nc2c1 returned NPR1 activator -9, GC-B act -6, GalR3 antag -6, Arrestin-AP2 inh 57*, Arr-AP2 CP1 -2 and GST-FITC bead -6.
Screening CC1(C)Cc2c(sc3c2c(=O)n(Cc2ccccc2)c2nncn32)CO1 returned Arrestin-AP2 inh 62*, Arr-AP2 CP1 8 and GST-FITC bead 0.
Screening CCn1c(O)c(/C=N/N=C2CCCC2)c2ccc(C3=NNC(=O)CC3)cc21 returned NPR1 activator 7, GC-B act 5, GalR3 antag -1 and Arrestin-AP2 inh 1.
`COc1cc(-n2c(C)cc(O)cc2=O)ccc1Cl` gave NPR1 activator 2, GC-B act 0 and GalR3 antag -6.
COC(=O)c1ccccc1NC(=O)CSc1nc(C)cc(C)n1 was read as NPR1 activator -3, GC-B act 1, GalR3 antag -3 and Arrestin-AP2 inh 16.
Screening Cc1ccn2c(NC(=O)C(C)(C)Oc3ccc(Cl)cc3)c(-c3cccs3)nc2c1 returned NPR1 activator -5, GC-B act 1, GalR3 antag -6, Arrestin-AP2 inh 60*, Arr-AP2 CP1 -6 and GST-FITC bead 4.
`CN(C)c1ccc(C(=O)/C=C/c2ccc(Br)cc2)cc1` gave NPR1 activator -7, GC-B act -1, GalR3 antag 0, Arrestin-AP2 inh 98*, Arr-AP2 CP1 38* and GST-FITC bead 190*.
For COc1ccc(Cl)cc1-c1cc(C(=O)NCc2ccc(C(F)(F)F)cc2)[nH]n1 the results were NPR1 activator 17, GC-B act 7 and GalR3 antag -4.
Cc1cnc(C(=O)OCC(=O)c2ccc(C3CCCCC3)cc2)cn1 was read as NPR1 activator 0, GC-B act 0, GalR3 antag -3, Arrestin-AP2 inh 57*, Arr-AP2 CP1 2 and GST-FITC bead -3.
CCN(CC)CCNC(=O)c1ccc(NCN2C(=O)NC(c3ccccc3)(c3ccccc3)C2=O)cc1 was read as NPR1 activator -2, GC-B act 4 and GalR3 antag -6.
For CCOC(=O)C1=C(COC(=O)CCCOc2ccccc2)NC(=O)NC1C (centres undefined) the results were NPR1 activator 0, GC-B act -3, GalR3 antag -1, Arrestin-AP2 inh 0, Arr-AP2 CP1 -9 and GST-FITC bead -4.
Screening N#Cc1c(SCC(=O)Nc2ccccc2)nsc1SCC(=O)Nc1ccccc1 returned NPR1 activator -2, GC-B act 3, GalR3 antag -4, Arrestin-AP2 inh 109*, Arr-AP2 CP1 7 and GST-FITC bead -1.
For CCOC(=O)C1=CC[C@H]2c3c(c4ccc(OC)cc4n3C)C(=O)C1N2S(=O)(=O)c1ccc(C)cc1 the results were NPR1 activator -3, GC-B act -4, GalR3 antag -13, Arrestin-AP2 inh 58*, Arr-AP2 CP1 12 and GST-FITC bead -4.
`C[C@H](O)[C@@H]1CN2CCc3ccc(-c4ccc5c(c4)OCO5)cc3[C@@H]2C[C@@H]1N(C)C(=O)NC1CCCCC1` gave NPR1 activator -1, GC-B act -3 and GalR3 antag -8.

Bioassay records as filed in PubChem BioAssay.
